Test results taken from ChEMBL document CHEMBL4152290, “1H-Benzo[d]imidazoles and 3,4-dihydroquinazolin-4-ones: Design, synthesis and antitubercular activity” (Eur J Med Chem, 2018).
Values after ≈ are worked out from the molar mass of the structure shown.

Columns and labels:
[1] = system: Mycobacterium tuberculosis; assay: Antitubercular activity against Mycobacterium tuberculosis H37Rv ATCC 27294 after 7 days by resazurin dye based assay; format: functional; conditions: H37Rv ATCC 27294, 168 h
Procedure, shortened: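 Resazurin microtiter MIC in 7H9 with 10% ADC. Two-fold dilutions from 1 mg/mL DMSO stocks span 25.0–0.05, 10.0–0.02 or 0.02–0.0004 µg/mL, with 2.5% DMSO final. Inoculum is bead-declumped culture grown in 7H9/10% OADC/0.05% Tween 80, diluted to OD600 0.006. Plates run 7 days at 37 °C, then 0.01% resazurin for 48 h. MIC is the lowest concentration preventing the blue-to-pink change. Three independent tests.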

[2] = Cytotoxicity against human HepG2 cells assessed as cell viability at 10 ug/ml after 72 hrs by MTT assay (reference value: 100%); format: cell-based; conditions: read-out: Activity
Procedure, shortened: (§1)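 Cells were grown in DMEM with 10% heat-inactivated FBS and penicillin-streptomycin, seeded at 2×10^3/well (HepG2, HaCat) or 1×10^3/well (Vero), then left 24 h. Compound was applied at 10 µg/mL final (2% DMSO) for 72 h at 37 °C, 5% CO2. MTT 1 mg/mL was added for 3 h, formazan dissolved in DMSO, and A595 read. Viability is expressed relative to 2% DMSO wells; mean ± SEM, triplicates, three independent experiments.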

[3] = Cytotoxicity against human HepG2 cells assessed as cell viability at 10 ug/ml after 72 hrs by neutral red uptake assay (reference value: 100%); format: cell-based; conditions: read-out: Activity
Procedure, shortened: (§2)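 Seeding was 2×10^3/well for HepG2 and HaCat and 1×10^3/well for Vero. After 24 h, cells received 10 µg/mL final (2% DMSO) for 72 h at 37 °C, 5% CO2. They were washed with PBS, given neutral red 25 µg/mL in serum-free medium for 3 h, washed, and extracted 30 min with acetic acid/EtOH/water 1:50:49. A540 was read. Viability is relative to 2% DMSO controls; mean ± SEM, three experiments in triplicate.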

[4] = Cytotoxicity against human HaCaT cells assessed as cell viability at 10 ug/ml after 72 hrs by MTT assay (reference value: 100%); format: cell-based; conditions: read-out: Activity; procedure, shortened: as §1
[5] = Cytotoxicity against human HaCaT cells assessed as cell viability at 10 ug/ml after 72 hrs by neutral red uptake assay (reference value: 100%); format: cell-based; conditions: read-out: Activity; procedure, shortened: as §2
[6] = Cytotoxicity against African green monkey Vero assessed as cell viability at 10 ug/ml after 72 hrs by MTT assay (reference value: 100%); format: cell-based; conditions: chlorocebus sabaeus, Vero cells; read-out: Activity; procedure, shortened: as §1
[7] = Cytotoxicity against African green monkey Vero assessed as cell viability at 10 ug/ml after 72 hrs by neutral red uptake assay (reference value: 100%); format: cell-based; conditions: chlorocebus sabaeus, Vero cells; read-out: Activity; procedure, shortened: as §2
[8] = Selectivity index, ratio of cytotoxic concentration for human HaCaT cells by MTT assay to MIC for Mycobacterium tuberculosis H37Rv ATCC 27294; format: toxicity; conditions: read-out: Selectivity Index
[9] = Selectivity index, ratio of cytotoxic concentration for human HaCaT cells by neutral red uptake assay to MIC for Mycobacterium tuberculosis H37Rv ATCC 27294; format: toxicity; conditions: read-out: Selectivity Index
[10] = Selectivity index, ratio of cytotoxic concentration for African green monkey Vero cells by MTT assay to MIC for Mycobacterium tuberculosis H37Rv ATCC 27294; format: toxicity; conditions: read-out: Selectivity Index
[11] = Selectivity index, ratio of cytotoxic concentration for African green monkey Vero cells by neutral red uptake assay to MIC for Mycobacterium tuberculosis H37Rv ATCC 27294; format: toxicity; conditions: read-out: Selectivity Index
[12] = Stability of the compound in PBS containing 10% DMSO at 25 degC measured immediately by HPLC analysis; format: physicochemical; conditions: read-out: Stability
[13] = Stability of the compound in PBS containing 10% DMSO at 25 degC measured after 3 hrs by HPLC analysis; format: physicochemical; conditions: buffer
[14] = Stability of the compound in PBS containing 10% DMSO at 25 degC measured after 6 hrs by HPLC analysis; format: physicochemical; conditions: buffer
[15] = Stability of the compound in PBS containing 10% DMSO at 25 degC measured after 9 hrs by HPLC analysis; format: physicochemical; conditions: buffer
[16] = Stability of the compound in PBS containing 10% DMSO at 25 degC measured after 48 hrs by HPLC analysis; format: physicochemical; conditions: buffer
[17] = Stability of the compound in PBS containing 10% DMSO at 37 degC measured immediately by HPLC analysis; format: physicochemical; conditions: read-out: Stability
[18] = Stability of the compound in PBS containing 10% DMSO at 37 degC measured after 3 hrs by HPLC analysis; format: physicochemical; conditions: read-out: Stability
[19] = Stability of the compound in PBS containing 10% DMSO at 37 degC measured after 9 hrs by HPLC analysis; format: physicochemical; conditions: for remaining at 9 h: PBS containing 10% DMSO, read-out: Stability
[20] = Stability of the compound in PBS containing 10% DMSO at 37 degC measured after 24 hrs by HPLC analysis; format: physicochemical; conditions: for remaining at 24 h: PBS containing 10% DMSO, read-out: Stability
Danio rerio [21] = species on record: Danio rerio; assay: Cardiotoxicity in Zebrafish AB embryos assessed as heart beat rate at 15 uM measured at 2 days post fertilization by stereomicroscopic method (reference value: 128.7 to 146.3 bpm); format: organism-based; conditions: in vivo, 48 h
Danio rerio [22] = species on record: Danio rerio; assay: Cardiotoxicity in Zebrafish AB embryos assessed as heart beat rate at 3 uM measured at 2 days post fertilization by stereomicroscopic method (reference value: 128.7 to 146.3 bpm); format: organism-based; conditions: in vivo, 48 h
Danio rerio [23] = species on record: Danio rerio; assay: Cardiotoxicity in Zebrafish AB embryos assessed as heart beat rate at 20 uM measured at 2 days post fertilization by stereomicroscopic method (reference value: 128.7 to 146.3 bpm); format: organism-based; conditions: in vivo, 48 h
Danio rerio [24] = species on record: Danio rerio; assay: Cardiotoxicity in Zebrafish AB embryos assessed as heart beat rate at 15 uM measured at 5 days post fertilization by stereomicroscopic method (reference value: 148.1 to 158.2 bpm); format: organism-based; conditions: in vivo, 120 h
Danio rerio [25] = species on record: Danio rerio; assay: Cardiotoxicity in Zebrafish AB embryos assessed as heart beat rate at 20 uM measured at 5 days post fertilization by stereomicroscopic method (reference value: 148.1 to 158.2 bpm); format: organism-based; conditions: in vivo, 120 h
Danio rerio [26] = species on record: Danio rerio; assay: Toxicity in Zebrafish AB embryos assessed as morphological alteration by measuring effect on body length of larvae at 3 to 20 uM measured at 2 to 5 days post fertilization by stereomicroscopic method; format: organism-based; conditions: in vivo
Procedure, shortened: (§3)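 AB embryos are treated from 2 hpf to 5 dpf at 3.0, 15.0 and 20.0 µM in fish water with 1% DMSO, at 28 °C. Controls are fish water and 1% DMSO. Larvae are photographed under a stereomicroscope (3×) at 2 and 5 dpf, n = 30. Body length (µm), ocular distance (µm) and eye surface area (µm²) are measured from the images.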

Danio rerio [27] = species on record: Danio rerio; assay: Toxicity in Zebrafish AB embryos assessed as morphological alteration by measuring effect on surface area of eyes at 3 to 20 uM measured at 2 to 5 days post fertilization by stereomicroscopic method; format: organism-based; conditions: in vivo; procedure, shortened: as §3
Danio rerio [28] = species on record: Danio rerio; assay: Toxicity in Zebrafish AB embryos assessed as effect on larval survival rate at 3 to 20 uM; format: organism-based; conditions: in vivo
Procedure, shortened: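 Wild-type AB zebrafish embryos are exposed from 2 hpf to 5 dpf at 3.0, 15.0 and 20.0 µM in fish water with 1% DMSO, at 28 °C on a 14/10 h light-dark cycle. Controls are fish water alone and 1% DMSO. Survival and hatching are checked daily under a stereomicroscope.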

Row | Compound | MIC [1] [µM] | viability at 72 h, 10 ug/ml [2] [%] | viability at 72 h, 10 ug/ml [3] [%] | viability at 72 h, 10 ug/ml [4] [%] | viability at 72 h, 10 ug/ml [5] [%] | viability at 72 h, 10 ug/ml [6] [%] | viability at 72 h, 10 ug/ml [7] [%] | selectivity ratio [8] | selectivity ratio [9] | selectivity ratio [10] | selectivity ratio [11] | remaining at 0 h [12] [%] | Stability [13] [%] | Stability [14] [%] | Stability [15] [%] | Stability [16] [%] | remaining at 0 h [17] [%] | remaining at 3 h [18] [%] | Activity (Danio rerio [21]) [bpm] | Activity (Danio rerio [22]) [bpm] | further results
1 | O=C(CSc1nc2ccccc2c(=O)[nH]1)NC1CCCCC1 | 0.97 (≈ 0.308 µg/mL) | 86 | 95 | 100 | 97 | 90 | 92 | ≤ 32 | ≤ 32 | ≤ 32 | ≤ 32 | 100 | 108 | 100 | 118 | 126 | 100 | 109 | 155 | 149.5 | Stability ([19]; buffer, 9 h): 123%; Stability ([20]; buffer, 24 h): 127%; Activity (Danio rerio [23]): 155.7 bpm; Activity (Danio rerio [24]): 163 bpm; Activity (Danio rerio [25]): 158.4 bpm; Activity (Danio rerio [26]): Non-Toxic; Activity (Danio rerio [27]): Non-Toxic; Activity (Danio rerio [28]): Non-Toxic
2 | CC1CCCCC1NC(=O)CSc1nc2ccccc2c(=O)[nH]1 (stereo unspecified) | 0.94 (≈ 0.312 µg/mL) | 94 | 101 | 100 | 99 | 102 | 95 | ≤ 32 | ≤ 32 | ≤ 32 | ≤ 32 | 100 | 128 | 122 | 127 | 142 | 100 | 92 | 151.7 | 156.3 | remaining at 9 h [19]: 71%; remaining at 24 h [20]: 81%; Activity (Danio rerio [23]): 153.9 bpm; Activity (Danio rerio [24]): 163.4 bpm; Activity (Danio rerio [25]): 160.6 bpm; Activity (Danio rerio [26]): Non-Toxic; Activity (Danio rerio [27]): Non-Toxic; Activity (Danio rerio [28]): Non-Toxic
3 | C[C@H]1CC[C@H](NC(=O)CSc2nc3ccccc3c(=O)[nH]2)CC1 | 0.24 (≈ 0.0795 µg/mL) | 83 | 97 | 97 | 97 | 88 | 93 | ≤ 32 | ≤ 32 | ≤ 32 | ≤ 32 | 100 | 76 | 67 | 64 | 20 | 100 | 83 | 134 | 135.5 | remaining at 9 h [19]: 77%; remaining at 24 h [20]: 51%; Activity (Danio rerio [23]): 150.2 bpm; Activity (Danio rerio [24]): 157.4 bpm; Activity (Danio rerio [25]): 153.8 bpm; Activity (Danio rerio [27]): Non-Toxic; Activity (Danio rerio [28]): Non-Toxic
4 | CC1CCCC(NC(=O)CSc2nc3ccccc3c(=O)[nH]2)C1 (stereo unspecified) | 0.24 (≈ 0.0795 µg/mL) | 89 | 95 | 94 | 88 | 89 | 95 | ≤ 32 | ≤ 32 | ≤ 32 | ≤ 32 | 100 | 101 | 102 | 100 | 95 | 100 | 96 | 151.7 | 151.2 | remaining at 9 h [19]: 97%; remaining at 24 h [20]: 97%; Activity (Danio rerio [23]): 152.2 bpm; Activity (Danio rerio [24]): 157.4 bpm; Activity (Danio rerio [25]): 160.9 bpm; Activity (Danio rerio [26]): Non-Toxic; Activity (Danio rerio [27]): Non-Toxic; Activity (Danio rerio [28]): Non-Toxic
